Data from ChEMBL document CHEMBL1687757, “Many chromosomal genes modulate MarA-mediated multidrug resistance in Escherichia coli” (2010).
≈ marks a conversion by molar mass, not a printed value.

Each molecule was assayed on Escherichia coli (assay: Antibacterial activity against marA-overproducing Escherichia coli CR1000 harboring inactivated ompR gene assessed as MarA-mediated multidrug resistance level by measuring fold change in MIC relative to MarA-deficient Escherichia coli CR2000). Settings: not given.
Assay type: functional
How it was run: (§1)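 Each inactivated gene was transferred into both the ΔmarR (CR1000) and the ΔmarRA (CR2000) BW25113 backgrounds. Each derivative was grown overnight in LB and tested by Etest on Mueller-Hinton plates, read after 20 h at 37°C, against cefoxitin, norfloxacin, chloramphenicol and minocycline. The MarA-mediated level compares the MIC in the ΔmarR derivative with the MIC in the matching ΔmarRA derivative.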
With `O=C(N[C@H](CO)[C@H](O)c1ccc([N+](=O)[O-])cc1)C(Cl)Cl` [CHLORAMPHENICOL] the Activity was 93%.

Each molecule was assayed on Escherichia coli (assay: Antibacterial activity against MarA-overexpressing Escherichia coli CR1000 after 20 hrs by Etest method). Settings: CR1000, 20 h.
Assay type: functional
How it was run: (§2)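 MICs by Etest strips on Mueller-Hinton plates, following the manufacturer's specifications. Cells came from overnight liquid cultures in LB at 37°C with agitation. Plates were read after 20 h at 37°C. Antibiotics tested were cefoxitin, norfloxacin, chloramphenicol and minocycline.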
`O=C(N[C@H](CO)[C@H](O)c1ccc([N+](=O)[O-])cc1)C(Cl)Cl` [CHLORAMPHENICOL] was tested, and the MIC was 23.9 µg/mL (≈ 74 µM).

These molecules were tested on Escherichia coli (assay: Antibacterial activity against marA-overproducing Escherichia coli CR1000 harboring inactivated yfdG gene assessed as MarA-mediated multidrug resistance level by measuring fold change in MIC relative to MarA-deficient Escherichia coli CR2000). Settings: not given.
Assay type: functional
How it was run: as §1
Molecule `O=C(N[C@H](CO)[C@H](O)c1ccc([N+](=O)[O-])cc1)C(Cl)Cl` [CHLORAMPHENICOL] has an Activity of 93%.

The molecules below were run on Escherichia coli (assay: Antibacterial activity against marA-overproducing Escherichia coli CR1000 harboring inactivated treC gene assessed as MarA-mediated multidrug resistance level by measuring fold change in MIC relative to MarA-deficient Escherichia coli CR2000). Settings: not given.
Assay type: functional
How it was run: as §1
`O=C(N[C@H](CO)[C@H](O)c1ccc([N+](=O)[O-])cc1)C(Cl)Cl` [CHLORAMPHENICOL] showed an Activity of 85%.

The molecules below were run on Escherichia coli (assay: Antibacterial activity against marA-overproducing Escherichia coli CR1000 harboring inactivated yibLp gene assessed as MarA-mediated multidrug resistance level by measuring fold change in MIC relative to MarA-deficient Escherichia coli CR2000). Settings: not given.
Assay type: functional
How it was run: as §1
In the case of `O=C(N[C@H](CO)[C@H](O)c1ccc([N+](=O)[O-])cc1)C(Cl)Cl` [CHLORAMPHENICOL], the Activity is reported as 50%.

These molecules were tested on Escherichia coli (assay: Antibacterial activity against marA-overproducing Escherichia coli CR1000 harboring inactivated nikD gene assessed as MarA-mediated multidrug resistance level by measuring fold change in MIC relative to MarA-deficient Escherichia coli CR2000). Settings: not given.
Assay type: functional
How it was run: as §1
`O=C(N[C@H](CO)[C@H](O)c1ccc([N+](=O)[O-])cc1)C(Cl)Cl` [CHLORAMPHENICOL] was tested, and the Activity was 50%.

Each molecule was assayed on Escherichia coli (assay: Antibacterial activity against marA-overproducing Escherichia coli CR1000 harboring inactivated yniDp gene assessed as MarA-mediated multidrug resistance level by measuring fold change in MIC relative to MarA-deficient Escherichia coli CR2000). Settings: not given.
Assay type: functional
How it was run: as §1
`O=C(N[C@H](CO)[C@H](O)c1ccc([N+](=O)[O-])cc1)C(Cl)Cl` [CHLORAMPHENICOL] showed an Activity of 125%.

The molecules below were run on Escherichia coli (assay: Ratio of MIC for marA-overproducing Escherichia coli CR1000 to MIC for MarA-deficient Escherichia coli CR2000). Settings: not given.
Assay type: functional
How it was run: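 MICs measured by Etest on Mueller-Hinton plates, read after 20 h at 37°C, for the ΔmarR strain (constitutive chromosomal marA overexpression) and the ΔmarRA strain (BW25113 background), both grown overnight in LB at 37°C. MarA-mediated MDR expressed as the ΔmarR/ΔmarRA MIC ratio.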
For `O=C(N[C@H](CO)[C@H](O)c1ccc([N+](=O)[O-])cc1)C(Cl)Cl` [CHLORAMPHENICOL], the Ratio was 3.

The molecules below were run on Escherichia coli (assay: Antibacterial activity against MarA-deficient Escherichia coli CR2000 after 20 hrs by Etest method). Settings: CR2000, 20 h.
Assay type: functional
How it was run: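 Overnight LB-grown cultures (37°C, agitation) of the ΔmarRA strain (BW25113 background) tested on Mueller-Hinton plates with Etest strips per manufacturer's instructions. MIC read after 20 h at 37°C.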
`O=C(N[C@H](CO)[C@H](O)c1ccc([N+](=O)[O-])cc1)C(Cl)Cl` [CHLORAMPHENICOL] was tested, and the MIC was 8.1 µg/mL (≈ 25.1 µM).

These molecules were tested on Escherichia coli (assay: Antibacterial activity against marA-overproducing Escherichia coli CR1000 harboring inactivated maoC gene assessed as MarA-mediated multidrug resistance level by measuring fold change in MIC relative to MarA-deficient Escherichia coli CR2000). Settings: not given.
Assay type: functional
How it was run: as §1
For `O=C(N[C@H](CO)[C@H](O)c1ccc([N+](=O)[O-])cc1)C(Cl)Cl` [CHLORAMPHENICOL], the Activity was 75%.

What follows are molecules tested on Escherichia coli (assay: Antibacterial activity against wild-type Escherichia coli BW25113 after 20 hrs by Etest method). Settings: BW25113, 20 h.
Assay type: functional
How it was run: as §2
`O=C(N[C@H](CO)[C@H](O)c1ccc([N+](=O)[O-])cc1)C(Cl)Cl` [CHLORAMPHENICOL] was tested, and the MIC was 10.7 µg/mL (≈ 33.1 µM).

These molecules were tested on Escherichia coli (assay: Antibacterial activity against marA-overproducing Escherichia coli CR1000 harboring inactivated hns gene assessed as MarA-mediated multidrug resistance level by measuring fold decrease in MIC relative to MarA-deficient Escherichia coli CR2000). Settings: not given.
Assay type: functional
Design: scale not given: the % may be the effect or the level left
How it was run: as §1
`O=C(N[C@H](CO)[C@H](O)c1ccc([N+](=O)[O-])cc1)C(Cl)Cl` [CHLORAMPHENICOL] showed an Activity of 20%.

The molecules below were run on Escherichia coli (assay: Antibacterial activity against marA-overproducing Escherichia coli CR1000 harboring inactivated ynfE gene assessed as MarA-mediated multidrug resistance level by measuring fold change in MIC relative to MarA-deficient Escherichia coli CR2000). Settings: not given.
Assay type: functional
How it was run: as §1
`O=C(N[C@H](CO)[C@H](O)c1ccc([N+](=O)[O-])cc1)C(Cl)Cl` [CHLORAMPHENICOL] gave an Activity of 93%.

These molecules were tested on Escherichia coli (assay: Antibacterial activity against marA-overproducing Escherichia coli CR1000 harboring inactivated tolC gene assessed as MarA-mediated multidrug resistance level by measuring fold decrease in MIC relative to MarA-deficient Escherichia coli CR2000). Settings: not given.
Assay type: functional
Design: scale not given: the % may be the effect or the level left
How it was run: as §1
`O=C(N[C@H](CO)[C@H](O)c1ccc([N+](=O)[O-])cc1)C(Cl)Cl` [CHLORAMPHENICOL] gave an Activity of 0%.

The molecules below were run on Escherichia coli (assay: Antibacterial activity against marA-overproducing Escherichia coli CR1000 harboring inactivated damX gene assessed as MarA-mediated multidrug resistance level by measuring fold decrease in MIC relative to MarA-deficient Escherichia coli CR2000). Settings: not given.
Assay type: functional
Design: scale not given: the % may be the effect or the level left
How it was run: as §1
`O=C(N[C@H](CO)[C@H](O)c1ccc([N+](=O)[O-])cc1)C(Cl)Cl` [CHLORAMPHENICOL] gave an Activity of 50%.

Each molecule was assayed on Escherichia coli (assay: Antibacterial activity against marA-overproducing Escherichia coli CR1000 harboring inactivated metV gene assessed as MarA-mediated multidrug resistance level by measuring fold change in MIC relative to MarA-deficient Escherichia coli CR2000). Settings: not given.
Assay type: functional
How it was run: as §1
`O=C(N[C@H](CO)[C@H](O)c1ccc([N+](=O)[O-])cc1)C(Cl)Cl` [CHLORAMPHENICOL] gave an Activity of 75%.

These molecules were tested on Escherichia coli (assay: Antibacterial activity against marA-overproducing Escherichia coli CR1000 harboring inactivated acrB gene assessed as MarA-mediated multidrug resistance level by measuring fold decrease in MIC relative to MarA-deficient Escherichia coli CR2000). Settings: not given.
Assay type: functional
Design: scale not given: the % may be the effect or the level left
How it was run: as §1
Work on `O=C(N[C@H](CO)[C@H](O)c1ccc([N+](=O)[O-])cc1)C(Cl)Cl` [CHLORAMPHENICOL] yielded an Activity of 8%.

These molecules were tested on Escherichia coli (assay: Antibacterial activity against marA-overproducing Escherichia coli CR1000 harboring inactivated degP gene assessed as MarA-mediated multidrug resistance level by measuring fold change in MIC relative to MarA-deficient Escherichia coli CR2000). Settings: not given.
Assay type: functional
How it was run: as §1
`O=C(N[C@H](CO)[C@H](O)c1ccc([N+](=O)[O-])cc1)C(Cl)Cl` [CHLORAMPHENICOL] showed an Activity of 50%.

The molecules below were run on Escherichia coli (assay: Antibacterial activity against marA-overproducing Escherichia coli CR1000 harboring inactivated metL gene assessed as MarA-mediated multidrug resistance level by measuring fold change in MIC relative to MarA-deficient Escherichia coli CR2000). Settings: not given.
Assay type: functional
How it was run: as §1
`O=C(N[C@H](CO)[C@H](O)c1ccc([N+](=O)[O-])cc1)C(Cl)Cl` [CHLORAMPHENICOL] gave an Activity of 100%.

What follows are molecules tested on Escherichia coli (assay: Antibacterial activity against marA-overproducing Escherichia coli CR1000 harboring inactivated recD gene assessed as MarA-mediated multidrug resistance level by measuring fold change in MIC relative to MarA-deficient Escherichia coli CR2000). Settings: not given.
Assay type: functional
How it was run: as §1
In the case of `O=C(N[C@H](CO)[C@H](O)c1ccc([N+](=O)[O-])cc1)C(Cl)Cl` [CHLORAMPHENICOL], the Activity is reported as 50%.

Each molecule was assayed on Escherichia coli (assay: Antibacterial activity against marA-overproducing Escherichia coli CR1000 harboring inactivated mhpT gene assessed as MarA-mediated multidrug resistance level by measuring fold change in MIC relative to MarA-deficient Escherichia coli CR2000). Settings: not given.
Assay type: functional
How it was run: as §1
Work on `O=C(N[C@H](CO)[C@H](O)c1ccc([N+](=O)[O-])cc1)C(Cl)Cl` [CHLORAMPHENICOL] yielded an Activity of 100%.

These molecules were tested on Escherichia coli (assay: Antibacterial activity against marA-overproducing Escherichia coli CR1000 harboring inactivated pcnB gene assessed as MarA-mediated multidrug resistance level by measuring fold decrease in MIC relative to MarA-deficient Escherichia coli CR2000). Settings: not given.
Assay type: functional
Design: scale not given: the % may be the effect or the level left
How it was run: as §1
Work on `O=C(N[C@H](CO)[C@H](O)c1ccc([N+](=O)[O-])cc1)C(Cl)Cl` [CHLORAMPHENICOL] yielded an Activity of 33%.

The molecules below were run on Escherichia coli (assay: Antibacterial activity against marA-overproducing Escherichia coli CR1000 harboring inactivated cspGp gene assessed as MarA-mediated multidrug resistance level by measuring fold change in MIC relative to MarA-deficient Escherichia coli CR2000). Settings: not given.
Assay type: functional
How it was run: as §1
`O=C(N[C@H](CO)[C@H](O)c1ccc([N+](=O)[O-])cc1)C(Cl)Cl` [CHLORAMPHENICOL] was tested, and the Activity was 93%.

What follows are molecules tested on Escherichia coli (assay: Antibacterial activity against marA-overproducing Escherichia coli CR1000 harboring inactivated crp gene assessed as MarA-mediated multidrug resistance level by measuring fold change in MIC relative to MarA-deficient Escherichia coli CR2000). Settings: not given.
Assay type: functional
How it was run: as §1
For `O=C(N[C@H](CO)[C@H](O)c1ccc([N+](=O)[O-])cc1)C(Cl)Cl` [CHLORAMPHENICOL], the Activity was 29%.

What follows are molecules tested on Escherichia coli (assay: Antibacterial activity against marA-overproducing Escherichia coli CR1000 harboring inactivated appA gene assessed as MarA-mediated multidrug resistance level by measuring fold change in MIC relative to MarA-deficient Escherichia coli CR2000). Settings: not given.
Assay type: functional
How it was run: as §1
`O=C(N[C@H](CO)[C@H](O)c1ccc([N+](=O)[O-])cc1)C(Cl)Cl` [CHLORAMPHENICOL] showed an Activity of 93%.

Each molecule was assayed on Escherichia coli (assay: Antibacterial activity against marA-overproducing Escherichia coli CR1000 harboring inactivated alx gene assessed as MarA-mediated multidrug resistance level by measuring fold change in MIC relative to MarA-deficient Escherichia coli CR2000). Settings: not given.
Assay type: functional
How it was run: as §1
Work on `O=C(N[C@H](CO)[C@H](O)c1ccc([N+](=O)[O-])cc1)C(Cl)Cl` [CHLORAMPHENICOL] yielded an Activity of 100%.

What follows are molecules tested on Escherichia coli (assay: Antibacterial activity against marA-overproducing Escherichia coli CR1000 harboring inactivated acrA gene assessed as MarA-mediated multidrug resistance level by measuring fold decrease in MIC relative to MarA-deficient Escherichia coli CR2000). Settings: not given.
Assay type: functional
Design: scale not given: the % may be the effect or the level left
How it was run: as §1
In the case of `O=C(N[C@H](CO)[C@H](O)c1ccc([N+](=O)[O-])cc1)C(Cl)Cl` [CHLORAMPHENICOL], the Activity is reported as 8%.

What follows are molecules tested on Escherichia coli (assay: Antibacterial activity against marA-overproducing Escherichia coli CR1000 harboring inactivated cyaA gene assessed as MarA-mediated multidrug resistance level by measuring fold decrease in MIC relative to MarA-deficient Escherichia coli CR2000). Settings: not given.
Assay type: functional
Design: scale not given: the % may be the effect or the level left
How it was run: as §1
For `O=C(N[C@H](CO)[C@H](O)c1ccc([N+](=O)[O-])cc1)C(Cl)Cl` [CHLORAMPHENICOL], the Activity was 46%.
